According to ChEMBL document CHEMBL3774372, “Design, physico-chemical properties and biological evaluation of some new N-[(phenoxy)alkyl]- and N-{2-[2-(phenoxy)ethoxy]ethyl}aminoalkanols as anticonvulsant agents” (Bioorg Med Chem, 2016):
Activity calls are given as the source filed them.

Assays:
Mus musculus [1] = assay: Anticonvulsant activity in mouse assessed as protection against subcutaneous pentylenetetrazol-induced seizures at 100 mg/kg, ip measured after 4 hrs; type: functional, organism-based
Outline: (§1)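 Mice dosed ip as 0.5% methylcellulose suspension; pentylenetetrazole 85 mg/kg in 0.9% NaCl injected subcutaneously into posterior midline, animals watched at least 30 min. Protection = no threshold seizure (single clonic spasm episode lasting ≥5 s); scored protected/tested.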

Mus musculus [2] = assay: Anticonvulsant activity in mouse assessed as protection against subcutaneous pentylenetetrazol-induced seizures at 300 mg/kg, ip measured after 4 hrs; type: functional, organism-based; outline: as §1
Mus musculus [3] = assay: Anticonvulsant activity in mouse assessed as protection against maximal electric shock-induced seizures at 30 mg/kg, ip measured after 0.5 hrs; type: functional, organism-based
Outline: (§2)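 Mice dosed ip with suspension in 0.5% methylcellulose; maximal electroshock applied at the listed time after dosing. Protection = abolition of hindlimb tonic extension component of seizure; reported as animals protected/animals tested.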

Mus musculus [4] = assay: Anticonvulsant activity in mouse assessed as protection against maximal electric shock-induced seizures at 30 mg/kg, ip measured after 4 hrs; type: functional, organism-based; outline: as §2
Mus musculus [5] = assay: Anticonvulsant activity in mouse assessed as protection against maximal electric shock-induced seizures at 300 mg/kg, ip measured after 4 hrs; type: functional, organism-based; outline: as §2
Mus musculus [6] = assay: Neurotoxicity in mouse at 30 mg/kg, ip after 4 hrs by rotarod test; type: toxicity, organism-based; conditions: in vivo
Outline: (§3)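 Mice were dosed ip with compound suspended in 0.5% methylcellulose. Rotarod: a 1 in. knurled rod turning at 6 rpm. Neurotoxicity was scored as failure to stay on the rod for at least 1 min in each of three trials. Results are given as the number of animals affected out of the number tested.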

Mus musculus [7] = assay: Anticonvulsant activity in mouse assessed as protection against maximal electric shock-induced seizures at 100 mg/kg, ip measured after 0.5 hrs; type: functional, organism-based; outline: as §2
Mus musculus [8] = assay: Anticonvulsant activity in mouse assessed as protection against subcutaneous pentylenetetrazol-induced seizures at 300 mg/kg, ip measured after 0.5 hrs; type: functional, organism-based; outline: as §1
Mus musculus [9] = assay: Anticonvulsant activity in mouse assessed as protection against maximal electric shock-induced seizures at 300 mg/kg, ip measured after 0.5 hrs; type: functional, organism-based; outline: as §2
Mus musculus [10] = assay: Anticonvulsant activity in mouse assessed as protection against maximal electric shock-induced seizures at 100 mg/kg, ip measured after 4 hrs; type: functional, organism-based; outline: as §2
Mus musculus [11] = assay: Anticonvulsant activity in mouse assessed as protection against subcutaneous pentylenetetrazol-induced seizures at 100 mg/kg, ip measured after 0.5 hrs; type: functional, organism-based; outline: as §1
Mus musculus [12] = assay: Neurotoxicity in mouse at 300 mg/kg, ip after 4 hrs by rotarod test; type: toxicity, organism-based; conditions: in vivo; outline: as §3
Mus musculus [13] = assay: Neurotoxicity in mouse at 30 mg/kg, ip after 0.5 hrs by rotarod test; type: toxicity, organism-based; conditions: in vivo; outline: as §3
Mus musculus [14] = assay: Anticonvulsant activity in mouse assessed as protection against subcutaneous pentylenetetrazol-induced seizures at 30 mg/kg, ip measured after 4 hrs; type: functional, organism-based; outline: as §1
Rattus norvegicus [15] = assay: Neurotoxicity in rat at 30 mg/kg, po after 2 hrs by rotarod test; type: toxicity, organism-based; conditions: in vivo
Rattus norvegicus [16] = assay: Anticonvulsant activity in rat assessed as protection against maximal electric shock-induced seizures at 30 mg/kg, po measured after 1 hr; type: functional, organism-based
Outline: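 Rats dosed ip or orally as 0.5% methylcellulose suspension; maximal electroshock at listed time. Protection = abolition of hindlimb tonic extension; 4 rats per group, scored protected/tested.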

Rattus norvegicus [17] = assay: Anticonvulsant activity in rat assessed as protection against maximal electric shock-induced seizures at 30 mg/kg, po measured after […]; type: functional, organism-based
Rattus norvegicus [18] = assay: Neurotoxicity in rat at 30 mg/kg, po after […] by rotarod test; type: toxicity, organism-based; conditions: in vivo
Rattus norvegicus [19] = assay: Neurotoxicity in rat at 30 mg/kg, po after 4 hrs by rotarod test; type: toxicity, organism-based; conditions: in vivo
Rattus norvegicus [20] = assay: Neurotoxicity in rat at 30 mg/kg, po after 1 hr by rotarod test; type: toxicity, organism-based; conditions: in vivo
Mus musculus [21] = assay: Anticonvulsant activity in mouse assessed as protection against subcutaneous pentylenetetrazol-induced seizures at 30 mg/kg, ip measured after 0.5 hrs; type: functional, organism-based; outline: as §1
Mus musculus [22] = assay: Neurotoxicity in mouse at 100 mg/kg, ip after 4 hrs by rotarod test; type: toxicity, organism-based; conditions: in vivo; outline: as §3
Mus musculus [23] = assay: Neurotoxicity in mouse at 100 mg/kg, ip after 0.5 hrs by rotarod test; type: toxicity, organism-based; conditions: in vivo; outline: as §3
Rattus norvegicus [24] = assay: Neurotoxicity in rat at 30 mg/kg, po after 0.5 hrs by rotarod test; type: toxicity, organism-based; conditions: in vivo
Mus musculus [25] = assay: Anticonvulsant activity in mouse assessed as protection against maximal electric shock-induced seizures at 10 mg/kg, ip measured after 0.5 hrs; type: functional, organism-based; outline: as §2
Mus musculus [26] = assay: Neurotoxicity in mouse at 300 mg/kg, ip after 0.5 hrs by rotarod test; type: toxicity, organism-based; conditions: in vivo; outline: as §3
Mus musculus [27] = assay: Anticonvulsant activity in mouse assessed as protection against maximal electric shock-induced seizures at 3 mg/kg, ip measured after 0.5 hrs; type: functional, organism-based; outline: as §2
Vibrio harveyi [28] = assay: Mutagenicity in Vibrio harveyi BB7X assessed as number of colonies after 48 hrs (reference value: 15 to 16 no_unit); type: ADME, organism-based; conditions: in vivo
Outline: (§4)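 Vibrio harveyi mutagenicity test: test compound was added to exponentially growing cultures (A600 = 0.1, 30 °C) and grown to OD600 0.3–0.4. Then 5 × 10^6 cells were plated on BOSS agar with neomycin (final 100 µg/mL) and incubated 48 h at 30 °C. Neomycin-resistant colonies were counted. Triplicate; controls were water, DMSO and NQNO 40 ng/mL.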

Vibrio harveyi [29] = assay: Antimutagenic activity against Vibrio harveyi BB7M assessed as inhibition of NQNO-induced mutagenicity after 48 hrs; type: functional
Outline: (§5)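 V. harveyi cultures grown exponentially to A600 0.1 at 30 °C, exposed to test compound for 15 min, then to NQNO, and grown on to A600 0.3–0.4. 5 × 10⁶ cells plated on BOSS agar with neomycin (100, final). Neomycin-resistant colonies counted after 48 h at 30 °C. Result given as % inhibition of NQNO mutagenicity; three independent repeats.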

Vibrio harveyi [30] = assay: Mutagenicity in Vibrio harveyi BB7 assessed as number of colonies after 48 hrs (reference value: 13 to 14 no_unit); type: ADME, organism-based; conditions: in vivo; outline: as §4
Vibrio harveyi [31] = assay: Antimutagenic activity against Vibrio harveyi BB7 assessed as inhibition of NQNO-induced mutagenicity after 48 hrs; type: functional; outline: as §5
Vibrio harveyi [32] = assay: Mutagenicity in Vibrio harveyi BB7M assessed as number of colonies after 48 hrs (reference value: 13 to 14 no_unit); type: ADME, organism-based; conditions: in vivo; outline: as §4
Vibrio harveyi [33] = assay: Mutagenicity in Vibrio harveyi BB7XM assessed as number of colonies after 48 hrs (reference value: 14 no_unit); type: ADME, organism-based; conditions: in vivo; outline: as §4
Vibrio harveyi [34] = assay: Antimutagenic activity against Vibrio harveyi BB7XM assessed as inhibition of NQNO-induced mutagenicity after 48 hrs; type: functional; outline: as §5
Vibrio harveyi [35] = assay: Antimutagenic activity against Vibrio harveyi BB7X assessed as inhibition of NQNO-induced mutagenicity after 48 hrs; type: functional; outline: as §5

| SMILES | Activity (Mus musculus [1]) | Activity (Mus musculus [3]) | Activity (Mus musculus [4]) | Activity (Mus musculus [5]) | Activity (Mus musculus [6]) | Activity (Mus musculus [7]) | Activity (Mus musculus [8]) | Activity (Mus musculus [9]) | Activity (Mus musculus [10]) | Activity (Mus musculus [11]) | Activity (Mus musculus [12]) | Activity (Mus musculus [13]) | Activity (Mus musculus [14]) | Activity (Mus musculus [21]) | Activity (Mus musculus [22]) | Activity (Mus musculus [23]) | Activity (Mus musculus [26]) | also measured |
| --- | --- | --- | --- | --- | --- | --- | --- | --- | --- | --- | --- | --- | --- | --- | --- | --- | --- | --- |
| Cc1cccc(OCCNCC(O)c2ccccc2)c1C (stereo not given) | inactive | inactive | inactive | inactive | Non-toxic | inactive | inactive | inactive | inactive | inactive | Non-toxic | Non-toxic | inactive |  |  |  |  | Activity (Mus musculus [2]): inactive |
| Cc1cc(C)c(OCCNCC(O)c2ccccc2)c(C)c1 (stereo not given) |  | inactive | inactive | Active | Non-toxic | Active | inactive | Active | inactive | inactive | Non-toxic | Non-toxic |  | inactive | Non-toxic | Non-toxic |  | Activity (Rattus norvegicus [15]): Non-toxic; Activity (Rattus norvegicus [16]): inactive; Activity (Rattus norvegicus [17]): inactive; Activity (Rattus norvegicus [18]): Non-toxic; Activity (Rattus norvegicus [19]): Non-toxic; Activity (Rattus norvegicus [20]): Non-toxic; Activity (Rattus norvegicus [24]): Non-toxic |
| Cc1cc(C)c(OCCN[C@H](C)CO)c(C)c1 | inactive | Active | inactive |  | Non-toxic | Active |  |  | inactive | inactive |  | Non-toxic | inactive | inactive | Non-toxic | Toxic | Toxic | Activity (Mus musculus [25]): inactive; Activity (Mus musculus [27]): inactive |
| Cc1cccc(C)c1OCCOCCNC(C)CO (stereo not given) | inactive | inactive | inactive |  | Non-toxic |  |  |  | inactive |  | Non-toxic | Non-toxic | inactive | inactive | Non-toxic | Toxic | Toxic | Activity (Vibrio harveyi [28]): 29; inhibition (INH) (Vibrio harveyi [29]): 75%; Activity (Vibrio harveyi [30]): 24; inhibition (INH) (Vibrio harveyi [31]): 70%; Activity (Vibrio harveyi [32]): 27; Activity (Vibrio harveyi [33]): 19; inhibition (INH) (Vibrio harveyi [34]): 48%; inhibition (INH) (Vibrio harveyi [35]): 27% |
